# High-throughput results from PubChem BioAssay.
# NPR2 activator: GC-B (human) receptor activation; actives 0.11% (n = 370,000); activation, % at 10 µM; HEK293-GC-B cells, CNP EC30, cGMP TR-FRET; 0% at EC30 CNP, 100% saturating CNP; P20594;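 active = activation at 10 µM reaching about 35% in either raw or pattern-adjusted values, limit read from the data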
# NPR1 activator: GC-A (human) enzyme activation; P16066; HEK293 GC-A cells, cGMP TR-FRET, EC30 ANP; 0% at EC30 ANP, 100% saturating ANP; activation, % at 10 µM; actives 0.14% (n = 370,000); AID 1671463; in the data active = activation above about 40%
# A1 inh: inhibitors of the anti-apoptotic protein A1, read as caspase activation. MEF A1-2A-BIM cells, Caspase-Glo 3/7 luminescence, 3 h; percent of clofoctol response, vehicle zero. caspase activation, % (test concentration not listed). actives 0.066% (n = 330,000). AID 2462;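 active = over half of replicate activation scores above 10%, or exactly half above 10 with the replicate mean above 10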
# SKN-1 inh: C. elegans SKN-1 inhibition; C. elegans VP596 Pgst-4::GFP/RFP ratio, acrylamide-induced, 24 h; inhibition, % at 21.8 µM; actives 0.49% (n = 360,000);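 active = interference check ratio from 0.5 to 1.5 plus GFP to RFP signal ratio inhibition reaching or exceeding a fixed threshold, cut at about 30% in these data, passing the limit was not always enough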
# TbMetRS inhib: blocks T. brucei methionyl-tRNA synthetase activity | actives 0.4% (n = 360,000) | purified T. brucei MetRS, ATP depletion, Kinase-Glo luminescence | inhibition, % at 11.9 µM;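 active = inhibition above a per-plate cutoff of the control wells' mean inhibition plus 3 SD, cut at about 5.5% in these data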;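 also: 0% = DMSO wells median and 100% = median of wells with control inhibitor compound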
#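 assay system = parasite MetRS enzyme | timing = 15 min preincubation, 2 h reaction, all 25 °C | evaluation = percent inhibition relative to median high and low control wells | medium = HEPES buffer containing pyrophosphatase, BSA, spermine, DTT | compound = single dose, 11.9 µM final nominal, 0.9% final DMSO | detection = Kinase-Glo luminescence, ATP depletion format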
# MT1-MMP act inh: MT1-MMP (human) activation inhibition; P50281; HT1080 RFP-PRO-GFP cells, GFP/RFP ratio fluorescence, overnight; percent of plate control window, DMSO zero; GFP/RFP ratio change, % at 20 µM; actives 0.061% (n = 360,000); AID 651647;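 active = GFP/RFP ratio change of at least 30% with cell ATP level not reduced by more than half and red fluorescence within 50% of control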
#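 Assay system – RFP-PRO-GFP reporter HT1080 cells · Compound dosing – single dose of 20 µM compound, 1% DMSO final · Incubation – overnight compound exposure at 37 °C · Measure – GFP/RFP fluorescence ratio · Benchmarks – DMSO wells and RFP-L50D-GFP cells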
# Tb MetRS conf: confirmation of Trypanosoma brucei MetRS inhibitors; shares compounds with TbMetRS inhib; T. brucei MetRS enzyme, luminescence (ATP depletion); inhibition, % at 11.9 µM; actives 93% (n = 1,400); AID 624412; in the data active = inhibition above about 7%
# Jurkat cytotox: kills Jurkat cells in T. brucei MetRS counterscreen; shares compounds with TbMetRS inhib; Jurkat cells viability, ATP luminescence; inhibition, % at 8.3 µM; actives 12% (n = 1,400); AID 624413; in the data active = inhibition above about 15%;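 also: 0% = vehicle and 100% = reference inhibitor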
# TbMetRS FP orth: inhibits T. brucei methionyl tRNA synthetase in orthogonal FP test; actives 44% (n = 1,400); shares compounds with TbMetRS inhib; purified T. brucei MetRS, fluorescence polarization; inhibition, % at 11.9 µM; in the data active = inhibition above about 17%;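 also: 0% = vehicle wells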
# Active calls of the source: *; . = no result shown. Hits are enriched below; roughly 1.1% of the tested compounds scored in any of these assays.
SMILES,NPR2 activator,NPR1 activator,A1 inh,SKN-1 inh,TbMetRS inhib,MT1-MMP act inh,Tb MetRS conf,Jurkat cytotox,TbMetRS FP orth
CN(CC(=O)Nc1ccc(Cl)c(C(F)(F)F)c1)C(=O)/C=C/c1cccs1,1,-6,0,-2,21*,1,70*,5,41*
Cc1ccsc1C(=O)OCc1nc2ccsc2c(=O)[nH]1,0,5,-2,-1,0,1,.,.,.
COc1ccc(-n2c(SCC(=O)N(CC(C)C)CC(C)C)nnc2-c2ccncc2)cc1,0,0,.,.,.,.,.,.,.
O=C(NCc1cccc(Cl)c1)c1cccc(S(=O)(=O)N2CCCC2)c1,4,-2,0,-2,13*,-1,43*,2,26*
O=C(CSCC(=O)OCn1nnc2ccccc2c1=O)Nc1ccc(Cl)cc1,-8,13,0,7,16*,1,14*,6,3
O=C(CSc1nc2ccccc2[nH]1)Nc1cccc(S(=O)(=O)N2CCOCC2)c1,-4,-3,0,-3,40*,7,40*,6,18*
O=C(O)[C@@H]1CCCN1C(=O)c1ccccc1N1C(=O)[C@@H]2Cc3c([nH]c4ccccc34)C(c3cccc(Cl)c3)N2C1=O (stereo partly drawn),30,25,0,7,4,-1,.,.,.
Cc1ccc(NC(=O)c2ccc(-n3cncn3)c([N+](=O)[O-])c2)cc1F,-1,2,0,-5,13*,4,56*,1,25*
Cn1nnc(NCc2cc(Br)ccc2OCc2cccs2)n1,-4,-11,0,3,20*,6,28*,3,13
O=C(NC1CCC1)c1ccc(C#Cc2cccc(F)c2)cn1,0,5,.,.,.,.,.,.,.
COc1ccc2nc(NCc3ccccc3)[nH]c2c1,-10,-7,-1,7,1,11,.,.,.
COc1cccc(CNc2ccc([N+](=O)[O-])cc2Cl)c1O,-1,3,1,-11,17*,0,18*,7,13
Oc1ccc2[nH]cc(CCc3ccccc3)c2c1-c1ccccc1,-1,12,.,.,.,.,.,.,.
CCOC(=O)c1ccc(NC(=O)CSc2nnc(SCc3cccc4ccccc34)s2)cc1,0,-1,.,.,.,.,.,.,.
CCOc1cc(/C=C2\SC(=O)N=C2N)ccc1O,2,3,1,10,32*,-21,44*,14,19*
CCc1ccccc1NC(=O)CNC(=O)c1ccc(-n2cncn2)c([N+](=O)[O-])c1,4,2,1,2,18*,-9,47*,-1,23*
O=C(Nc1ccccc1)OCCc1ccccc1,.,.,.,19,-1,0,.,.,.
Cc1ccc(NC(=O)C=NOCC(=O)Nc2cc(C)cc(C)c2)cc1,5,1,1,6,24*,1,58*,-4,41*
CC(=O)CC[C@@H]1CC[C@]2(CCCN(S(=O)(=O)C3CCCCC3)C2)O1,1,5,.,.,.,.,.,.,.
O=C(Cc1ccc(Cl)c(Cl)c1)Nc1ccc(S(=O)(=O)Nc2ccon2)cc1,1,2,.,.,.,.,.,.,.
N=c1n(CCN2CCCCC2)c2ccccc2n1CC(=O)c1cccs1,-9,-9,1,-7,0,3,.,.,.
O=C(NCCc1ccc(Cl)cc1)Nc1ccc(F)cc1,-14,-1,1,0,18*,1,30*,-3,12
O=S(=O)(c1ccsc1)N1CC=C(c2ccccc2)CC1,0,1,0,-14,-1,2,.,.,.
Cc1cccc(CN2CCc3c([nH]c4ccccc34)C2)c1,2,-1,0,0,5.8*,2,15*,13,7
Nc1nc2ccccc2n1CCOc1ccc(F)cc1,-4,-3,1,-6,49*,1,72*,17*,45*
SMILES,NPR2 activator,NPR1 activator,A1 inh,SKN-1 inh,TbMetRS inhib,MT1-MMP act inh,Tb MetRS conf,Jurkat cytotox,TbMetRS FP orth
CCOC(=O)N1CCC(Nc2c(Nc3ccc(F)cc3)c(=O)c2=O)CC1,-7,-3,1,-10,36*,1,77*,12,40*
O=C(/C=C/c1ccccc1)c1ccc(NC2=NCCCS2)cc1,0,-7,-4,12,0,-4,.,.,.
CCO[C@H]1OC(C(=O)NCc2nc3ccccc3[nH]2)=C[C@@H](C2CCCCC2)[C@@H]1CCCO,-3,-2,0,16,4,3,.,.,.
CC(=O)Nc1ccc(S(=O)(=O)NCc2ccc(C)cc2)cc1,0,3,-2,-12,0,-1,.,.,.
O=C(Cc1ccc(Nc2nc3ccc(Br)cc3[nH]2)cc1)NCCc1cccs1,-7,-6,0,0,84*,7,100*,11,104*
C=CCn1c(N)c(C(=O)NCC2CCCO2)c2nc3ccccc3nc21 (stereo not drawn),19,32,0,22,1,-4,.,.,.
CCCCCCCCNS(=O)(=O)CC1NCc2cc(F)ccc21 (stereo not drawn),6,3,.,.,.,.,.,.,.
c1ccc(CNc2nc3ccccc3[nH]2)cc1,-3,-5,-4,-2,26*,7,35*,9,20*
Cc1ccc2[nH]c(=O)c(CN(CC3CCCO3)C(=S)NCc3ccco3)cc2c1 (stereo not drawn),2,-6,1,12,12*,5,23*,3,12
Cc1csc(NC(=O)CSC2=NCCS2)n1,1,6,0,-16,0,1,.,.,.
O=C1CC(SCc2nc3ccccc3[nH]2)C(=O)N1c1ccc(F)cc1 (stereo not drawn),2,-7,0,6,2,-4,.,.,.
CC(=O)c1cccc(NC(=O)C(C)N(C)CC(=O)Nc2ccc(Cl)cc2)c1 (stereo not drawn),-10,-7,-1,-7,35*,3,53*,6,25*
